Laboratory results published in ChEMBL document CHEMBL3865817, “Synthesis and biological evaluation of C(5)-substituted derivatives of leukotriene biosynthesis inhibitor BRP-7” (Eur J Med Chem, 2016).
Activity calls are given as the source filed them. The rule behind the calls is not given here.

Assays:
[1] = molecular target: T1, Arachidonate 5-lipoxygenase-activating protein (Homo sapiens) (UniProt P20292); assay: (§1) Inhibition of FLAP in human neutrophils assessed as suppression of A23187-stimulated 5-LO product formation using arachidonic acid as substrate measured as residual activity at 1 uM preincubated for 15 mins followed by A23187/arachidonic acid addition after 10 mins RP-HPLC/UV analysis relative to control
T1 sequence (whole entry): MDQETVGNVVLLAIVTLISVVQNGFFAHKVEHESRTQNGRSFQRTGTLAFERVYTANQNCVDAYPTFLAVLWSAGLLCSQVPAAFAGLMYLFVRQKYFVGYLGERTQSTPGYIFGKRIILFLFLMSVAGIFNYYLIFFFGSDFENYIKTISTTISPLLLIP
In short: (§2)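 Neutrophils were isolated from human blood by dextran sedimentation, Nycoprep centrifugation and hypotonic lysis of erythrocytes, then resuspended in PGC buffer (PBS pH 7.4, 1 mg/ml glucose, 1 mM CaCl2). Cells were pre-incubated with compound or vehicle (0.1% DMSO) for 15 min at 37 °C, stimulated with 2.5 µM A23187 for 10 min, and stopped with methanol. Internal standard PGB1. 5-LO products (LTB4, its trans isomers, 5-H(P)ETE) were measured by HPLC.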

[2] = molecular target: T1, Arachidonate 5-lipoxygenase-activating protein (Homo sapiens); assay: as §1, with “at 10” for “at 1”; in short: as §2
[3] = molecular target: T2, Arachidonate 5-lipoxygenase-activating protein (Homo sapiens, UniProt P20292); assay: (§3) Inhibition of FLAP in human neutrophils assessed as suppression of A23187-stimulated 5-LO product formation using arachidonic acid as substrate preincubated for 15 mins followed by A23187/arachidonic acid addition after 10 mins RP-HPLC/UV analysis; in short: as §2
T2 sequence (P20292 whole entry): T1 sequence (whole entry)

[4] = molecular target: T1, Arachidonate 5-lipoxygenase-activating protein (Homo sapiens); assay: Inhibition of FLAP (unknown origin) expressed in HEK293 cells co-expressing 5-LO assessed as suppression of A23187-stimulated 5-LO product formation at 0.3 uM using arachidonic acid as substrate preincubated for 15 mins followed by A23187/substrate addition by RP-HPLC analysis; format: cell-based
[5] = molecular target: T1, Arachidonate 5-lipoxygenase-activating protein (Homo sapiens); assay: as §3; in short: as §2
[6] = molecular target: T2, Arachidonate 5-lipoxygenase-activating protein; assay: Inhibition of FLAP in human monocytes assessed as suppression of A23187-stimulated 5-LO product formation using 10 uM arachidonic acid as substrate preincubated for 15 mins followed by A23187/arachidonic acid addition after 10 mins by RP-HPLC/UV analysis; format: cell-based
[7] = molecular target: T2, Arachidonate 5-lipoxygenase-activating protein; assay: Inhibition of FLAP in human monocytes assessed as suppression of A23187-stimulated 5-LO product formation preincubated for 15 mins followed by A23187 after 10 mins RP-HPLC/UV analysis; format: cell-based
[8] = molecular target: T2, Arachidonate 5-lipoxygenase-activating protein; assay: Inhibition of FLAP in human monocytes assessed as suppression of fMLP/LPS-stimulated cys-LT formation preincubated for 15 mins measured after 10 mins by ELISA; format: cell-based
[9] = molecular target: T1, Arachidonate 5-lipoxygenase-activating protein (Homo sapiens); assay: Potency index, ratio of BRP-7 IC50 to compound IC50 for FLAP in human neutrophils
[10] = molecular target: T3, Polyunsaturated fatty acid 5-lipoxygenase (Homo sapiens) (UniProt P09917); details: 3 uM
T3 sequence (whole entry): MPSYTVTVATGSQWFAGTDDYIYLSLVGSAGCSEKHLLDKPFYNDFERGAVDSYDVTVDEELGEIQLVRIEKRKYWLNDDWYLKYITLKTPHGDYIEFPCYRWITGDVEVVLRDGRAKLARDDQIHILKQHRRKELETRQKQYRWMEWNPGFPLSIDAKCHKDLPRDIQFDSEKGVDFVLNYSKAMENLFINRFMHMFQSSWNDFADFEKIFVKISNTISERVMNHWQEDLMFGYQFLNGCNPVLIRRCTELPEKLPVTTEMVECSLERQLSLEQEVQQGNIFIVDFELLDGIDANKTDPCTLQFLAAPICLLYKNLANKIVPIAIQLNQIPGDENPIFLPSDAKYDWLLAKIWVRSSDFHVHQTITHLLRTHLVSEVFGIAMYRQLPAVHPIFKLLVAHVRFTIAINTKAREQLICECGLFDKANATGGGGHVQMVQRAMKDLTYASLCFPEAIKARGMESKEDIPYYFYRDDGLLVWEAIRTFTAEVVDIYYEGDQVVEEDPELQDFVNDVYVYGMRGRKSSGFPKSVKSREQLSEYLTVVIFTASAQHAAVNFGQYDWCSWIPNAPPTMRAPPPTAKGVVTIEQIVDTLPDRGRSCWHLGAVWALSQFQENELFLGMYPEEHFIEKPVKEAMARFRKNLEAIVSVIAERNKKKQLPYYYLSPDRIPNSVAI

Compound `CC(C)Cc1ccc(C(C)c2nc3cc(OCc4ccc(OC(F)(F)F)cc4)ccc3n2Cc2ccccc2C(F)(F)F)cc1` (stereo not given) has an Activity [1] of 99.9%.
`Cc1ccccc1COc1ccc2c(c1)nc(C(C)c1ccc(CC(C)C)cc1)n2Cc1ccccc1C(F)(F)F` (stereo not given) gave an Activity [2] of 89.7% and an Activity [1] of 97.1%.
In the case of `CC(C)Cc1ccc(C(C)c2nc3cc(OCc4ccccc4C#N)ccc3n2Cc2ccccc2Cl)cc1` (stereo not given), the IC50 [3] is reported as 0.12 µM, the Activity [2] is reported as 15.6% and the Activity [1] is reported as 39.9%.
In the case of `CC(C)Cc1ccc(C(C)c2nc3cc(OCc4ccccc4C(F)(F)F)ccc3n2Cc2ccccc2C(F)(F)F)cc1` (stereo not given), the Activity [1] is reported as 90.9%.
In the case of `CCCCOc1ccc2c(c1)nc(C(C)c1ccc(CC(C)C)cc1)n2Cc1ccccc1C(F)(F)F` (stereo not given), the Activity [1] is reported as 58.1%.
Work on `C=CCOc1ccc2c(c1)nc(C(C)c1ccc(CC(C)C)cc1)n2Cc1ccccc1C(F)(F)F` (stereo not given) yielded an IC50 [3] of 0.17 µM, an Activity [2] of 0.6% and an Activity [1] of 7.5%.
With `CCC#CCOc1ccc2c(c1)nc(C(C)c1ccc(CC(C)C)cc1)n2Cc1ccccc1C(F)(F)F` (stereo not given) the Activity [1] was 55.6%.
`COc1ccc(COc2ccc3c(c2)nc(C(C)c2ccc(CC(C)C)cc2)n3Cc2ccccc2C(F)(F)F)cc1` (stereo not given) showed an Activity [2] of 80.1% and an Activity [1] of 81.6%.
For `CC(C)c1ccc2c(c1)c(SC(C)(C)C)c(CC(C)(C)C(=O)O)n2Cc1ccc(Cl)cc1`, the Activity [1] was 2.7% and the inhibition [4] was “Active”.
For `Cc1cccc(COc2ccc3c(c2)nc(C(C)c2ccc(CC(C)C)cc2)n3Cc2ccccc2C(F)(F)F)c1` (stereo not given), the Activity [1] was 98.2%.
In the case of `CC(C)Cc1ccc(C(C)c2nc3cc(OCc4ccccc4C#N)ccc3n2Cc2ccccc2C(F)(F)F)cc1` (stereo not given), the Activity [1] is reported as 65.2%.
With `CC(C)Cc1ccc(C(C)c2nc3cc(OCc4ccc(C(C)(C)C)cc4)ccc3n2Cc2ccccc2C(F)(F)F)cc1` (stereo not given) the Activity [2] was 94% and the Activity [1] was 94.9%.
`Cc1ccc(COc2ccc3c(c2)nc(C(C)c2ccc(CC(C)C)cc2)n3Cc2ccccc2C(F)(F)F)cc1` (stereo not given) was tested, and the Activity [2] was 90.5% and the Activity [1] was 92.6%.
In the case of `CC(C)Cc1ccc(C(C)c2nc3cc(OCc4ccc(C(F)(F)F)cc4)ccc3n2Cc2ccccc2C(F)(F)F)cc1` (stereo not given), the Activity [2] is reported as 94.3% and the Activity [1] is reported as 91.7%.
For `CC(C)Cc1ccc(C(C)c2nc3cc(OCc4cccc(F)c4)ccc3n2Cc2ccccc2C(F)(F)F)cc1` (stereo not given), the Activity [2] was 85.9% and the Activity [1] was 92%.
Work on `CC(C)Cc1ccc(C(C)c2nc3cc(OCc4ccccc4Cl)ccc3n2Cc2ccccc2C(F)(F)F)cc1` (stereo not given) yielded an Activity [2] of 92.2% and an Activity [1] of 92.2%.
With `CC(C)Cc1ccc(C(C)c2nc3cc(C#N)ccc3n2Cc2ccccc2Cl)cc1` (stereo not given) the inhibition [5] was “Dose-dependent effect”, the IC50 [3] was 0.07 µM and the IC50 [6] was 0.035 µM. It also gave an IC50 [7] of 0.026 µM, an IC50 [8] of 0.012 µM and a Ratio IC50 [9] of 4.4. For the same compound, the Activity [1] was 0% and the inhibition [4] was “Active”.
Work on `CC(C)Cc1ccc(C(C)c2nc3cc(OCc4ccc(C#N)cc4)ccc3n2Cc2ccccc2C(F)(F)F)cc1` (stereo not given) yielded an Activity [1] of 71.1%.
`CC(C)=CCOc1ccc2c(c1)nc(C(C)c1ccc(CC(C)C)cc1)n2Cc1ccccc1C(F)(F)F` (stereo not given) gave an Activity [1] of 60.2%.
For `CC(c1cc2ccccc2s1)N(O)C(N)=O` (stereo not given), the inhibition [10] was greater than 80%.
`CC(C)Cc1ccc(C(C)c2nc3cc(OCc4ccc(Br)cc4)ccc3n2Cc2ccccc2C(F)(F)F)cc1` (stereo not given) gave an Activity [2] of 94.4% and an Activity [1] of 108%.
For `CC(C)Cc1ccc(C(C)c2nc3cc(OCc4ccccn4)ccc3n2Cc2ccccc2C(F)(F)F)cc1` (stereo not given), the IC50 [3] was 0.15 µM and the Activity [1] was 0%.
`COC(=O)COc1ccc2c(c1)nc(C(C)c1ccc(CC(C)C)cc1)n2Cc1ccccc1C(F)(F)F` (stereo not given) was tested, and the IC50 [3] was 0.21 µM and the Activity [1] was 1.9%.
